Assay results from ChEMBL document CHEMBL5352430, “Multi-parameter optimization: Development of a morpholin-3-one derivative with an improved kinetic profile for imaging monoacylglycerol lipase in the brain” (Eur J Med Chem, 2022).

Key:
[1] = Drug uptake in wild type mouse after 20 mins; assay type: ADME; conditions: in vivo
How it was run: (§1)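 Mouse dynamic PET. Tracer at 6.33–14.42 nmol/kg given by tail-vein injection; 60 min scan started 1 min later. Data expressed as SUV, i.e. decay-corrected regional radioactivity normalized to injected dose and body weight. Blocking: MAGLi432 at 5 mg/kg in DMSO/Tween80/saline 1/1/8, injected 5 min before tracer.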

[2] = Lipophilicity, logD of the compound at pH 7.4 by shake flask assay; assay type: physicochemical; conditions: buffer
[3] = Drug uptake in rat brain in presence of SAR127303; assay type: ADME, tissue-based; conditions: in vitro
[4] = Drug uptake in rat brain thalamus; assay type: ADME, tissue-based; conditions: in vitro
[5] = Drug uptake in rat brain cerebellum; assay type: ADME, tissue-based; conditions: in vitro
[6] = Drug uptake in Mdrla/b-Bcrp KO mouse; assay type: ADME; conditions: in vivo; how it was run: as §1
[7] = Drug uptake in Mdrla/b-Bcrp KO mouse pretreated with MAGLi432; assay type: ADME; conditions: in vivo; how it was run: as §1
[8] = Drug uptake in rat brain hippocampus; assay type: ADME, tissue-based; conditions: in vitro
[9] = Drug uptake in rat brainstem; assay type: ADME, tissue-based; conditions: in vitro
[10] = Drug uptake in mouse brain assessed as maximum standardized uptake value measured after 60 mins; assay type: ADME, tissue-based; conditions: in vivo, 1 h; how it was run: as §1
[11] = Drug uptake in rat brain striatum; assay type: ADME, tissue-based; conditions: in vitro
[12] = Drug uptake in rat brain in presence of PF-06795071; assay type: ADME, tissue-based; conditions: in vitro
[13] = Drug uptake in rat brain cortex; assay type: ADME, tissue-based; conditions: in vitro
[14] = Drug uptake in MAGL knock out mouse; assay type: ADME; conditions: in vivo; how it was run: as §1
[15] = Drug uptake in mouse brain assessed as standardized uptake value measured after 2 mins; assay type: ADME, tissue-based; conditions: in vivo; how it was run: as §1

Row | SMILES | Drug uptake [1] | logD [2] | Drug uptake [3] | Drug uptake [4] | Drug uptake [5] | Drug uptake [6] | Drug uptake [7] | Drug uptake [8] | Drug uptake [9] | SUVmax [10] | Drug uptake [11] | Drug uptake [12] | Drug uptake [13] | Drug uptake [14] | SUV [15]
1 | O=C1CO[C@H]2CCN([11C](=O)N3CC(CCc4c(F)cccc4C(F)(F)F)C3)C[C@H]2N1 | Active | 2.65 | Not Active | Active | Active | Active | Not Active | Active | Not Active | 0.4 | Active | Not Active | Active | Not Active | 1.67
2 | O=C1CO[C@H]2CCN([11C](=O)N3CC(OCc4ccc(C(F)(F)F)cc4Cl)C3)C[C@H]2N1 | – | – | – | – | – | – | – | – | – | – | – | – | – | – | 0.72
